The values below come from ChEMBL document CHEMBL1134569, “Synthesis and in vitro and in vivo antimalarial activity of new 4-anilinoquinolines” (J Med Chem, 2001).

What is called IC50 is the concentration needed to halve the response being measured.

Data set [1] is described as follows: Cytotoxicity upon MPMs (mouse peritoneal macrophages) at 12.5 uM conc.;NT=No Toxicity. In outline:
(§1)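 Mouse peritoneal macrophages harvested 48 h after potato-starch stimulation and seeded at 30000 cells/well. After 24 h, washed and exposed to 2-fold drug dilutions in RPMI + 5% FCS (final DMSO below 0.5%) at 37 °C, 5% CO₂, for 7 days. Toxicity scored microscopically as toxic or not versus untreated controls.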

The nature of data set [2]: Cytotoxicity upon MRC-5 cells (diploid embryonic lung cell line) at 3.1 uM. In kind it is cell-based, MRC5. The settings on record: human. In outline: (§2)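 MRC-5 human diploid embryonic lung cells seeded at 5000/well, washed after 24 h, then given 2-fold drug dilutions in RPMI + 5% FCS (final DMSO below 0.5%). Incubated at 37 °C, 5% CO₂, for 7 days. MTT read-out at 540 nm, scored as percent absorbance reduction versus untreated controls.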

Another data set has as its system Plasmodium falciparum. In words: Inhibitory activity against chloroquine-resistant Plasmodium falciparum FcB1R. In kind it is functional, organism-based. The settings on record: Plasmodium falciparum.
A short description of data set [3]: Cytotoxicity upon MRC-5 cells (diploid embryonic lung cell line) at 12.5 uM. The data set is classed as cell-based, MRC5. The settings on record: human. In outline: as §2
Data set [4] in a line: Cytotoxicity upon MPMs (mouse peritoneal macrophages) at 3.1 uM conc.;NT=No Toxicity. In outline: as §1
Data set [5] can be described thus: Cytotoxicity upon MRC-5 cells (diploid embryonic lung cell line) at 6.3 uM. The settings on record: human. In kind it is cell-based, MRC5. The procedure, abridged:
as §2

A short description of data set [6]: Cytotoxicity upon MPMs (mouse peritoneal macrophages) at 6.3 uM. In outline: as §1
A short description of data set [7]: Cytotoxicity upon MRC-5 cells (diploid embryonic lung cell line) at 25 uM conc. The data set is classed as cell-based, MRC5. Conditions: human. In outline:
as §2

Data set [8] is described as follows: Cytotoxicity upon MRC-5 cells (diploid embryonic lung cell line) at 1.6 uM conc. The data set is classed as cell-based, MRC5. The settings on record: human. The procedure, abridged:
as §2

Data set [9] is described as follows: Cytotoxicity upon MPMs (mouse peritoneal macrophages) at 2 uM. In outline:
as §1

On to `O=CNc1cc(CO)cc(Nc2ccnc3cc(Cl)ccc23)c1`, for which the NT entry in data set [1], in data set [4] and in data set [6] was “Cytotoxicity upon MPMs at 6.3 uM” in each case. The compound also had a cytotoxicity at 3.1 µM in [2] of 0%. Further, the IC50 in the data set on Plasmodium falciparum was 360 nM. The cytotoxicity at 12.5 µM in [3] was 0%. The compound also registered a cytotoxicity at 6.3 µM in [5] of 0%.

For the compound `CN1CCN(CC(=O)Nc2cc(CO)cc(Nc3ccnc4cc(Cl)ccc34)c2)CC1`, the NT result in data set [1], in data set [4] and in data set [6] was “Cytotoxicity upon MPMs at 6.3 uM” throughout. In [2], this compound showed a cytotoxicity at 3.1 µM of 0%. This compound had a half-maximal inhibitory concentration (IC50) in the data set with Plasmodium falciparum of 344 nM. This compound gave a cytotoxicity at 12.5 µM in data set [3] of 0%. For the same compound, in data set [5], the cytotoxicity at 6.3 µM stood at 0%.

`O=C(CN1CCCCC1)Nc1cc(COC(=O)CCCCCN2CCCCC2)cc(Nc2ccnc3cc(Cl)ccc23)c1` returned a cytotoxicity at 25 µM in [7] of 92%. The NT entry in [1], in data set [6] and in data set [9] was “Cytotoxicity upon MPMs at 2 uM” in each case. Moreover, in the data set with Plasmodium falciparum, the half-maximal inhibitory concentration (IC50) was 27.4 nM. The compound also registered a cytotoxicity at 1.6 µM in [8] of 0%. The compound further showed a cytotoxicity at 6.3 µM in data set [5] of 81%.

On to `O=C(CN1CCCCC1)Nc1cc(COC(=O)CCCCN2CCCC2)cc(Nc2ccnc3cc(Cl)ccc23)c1`, for which the cytotoxicity at 25 µM in [7] was determined as 82%. In addition, the NT entry in [1], in [6] and in data set [9] was “Cytotoxicity upon MPMs at 2 uM” each time. Further, the midpoint of inhibition in the data set with Plasmodium falciparum, the IC50, lay at 23 nM. Also, the cytotoxicity at 1.6 µM in data set [8] is 0%. For the same compound, the cytotoxicity at 6.3 µM in data set [5] was found to be 83%.

Consider `O=C(CN1CCOCC1)Nc1cc(CO)cc(Nc2ccnc3cc(Cl)ccc23)c1`, for which the NT entry in data set [1], in [4] and in data set [6] was “Cytotoxicity upon MPMs at 6.3 uM” throughout. This compound came in with a cytotoxicity at 3.1 µM in data set [2] of 0%. For the same compound, the IC50 with Plasmodium falciparum is above 1000 nM. For the same compound, the cytotoxicity at 12.5 µM in data set [3] was 0%. The same compound returned a cytotoxicity at 6.3 µM in data set [5] of 0%.

For `O=C(CO)Nc1cc(CO)cc(Nc2ccnc3cc(Cl)ccc23)c1`, the NT entry in [1], in data set [4] and in [6] was “Cytotoxicity upon MPMs at 6.3 uM” each time. This compound also returned a cytotoxicity at 3.1 µM in data set [2] of 0%. The IC50 in the data set on Plasmodium falciparum was above 1000 nM. In data set [3], this compound yielded a cytotoxicity at 12.5 µM of 0%. Moreover, the cytotoxicity at 6.3 µM in data set [5] amounted to 0%.

`CC1CCN(CCCCCCCC(=O)Nc2cc(CO)cc(Nc3ccnc4cc(Cl)ccc34)c2)CC1`: the NT entry in data set [1], in data set [4] and in [6] was “Cytotoxicity upon MPMs at 6.3 uM” in each case. The compound also returned a cytotoxicity at 3.1 µM in [2] of 0%. The compound further gave a 50% inhibitory concentration (IC50) with Plasmodium falciparum of 308 nM. The compound further registered a cytotoxicity at 12.5 µM in data set [3] of 0%. The same compound gave a cytotoxicity at 6.3 µM in data set [5] of 0%.

Regarding `CN1CCN(CCCCC(=O)OCc2cc(NC(=O)CN3CCCCC3)cc(Nc3ccnc4cc(Cl)ccc34)c2)CC1`, in data set [7], the cytotoxicity at 25 µM amounted to 97%. Besides, the NT entry in [1], in data set [6] and in data set [9] was “Cytotoxicity upon MPMs at 2 uM” throughout. The IC50 in the data set on Plasmodium falciparum was found to be 65.1 nM. In [8], this compound registered a cytotoxicity at 1.6 µM of 0%. This compound came in with a cytotoxicity at 6.3 µM in [5] of 0%.

In [7], `O=C(CN1CCCCC1)Nc1cc(COC(=O)CCCCBr)cc(Nc2ccnc3cc(Cl)ccc23)c1` had a cytotoxicity at 25 µM of 0%. Besides, the NT result in data set [1], in data set [6] and in data set [9] was “Cytotoxicity upon MPMs at 2 uM” throughout. This compound also yielded an IC50 with Plasmodium falciparum of 151 nM. Moreover, the cytotoxicity at 1.6 µM in [8] was found to be 0%. In data set [5], this compound had a cytotoxicity at 6.3 µM of 0%.

As for `O=C(C[n+]1ccccc1)Nc1cc(CO)cc(Nc2ccnc3cc(Cl)ccc23)c1.[Cl-]`, the NT result in [1], in data set [4] and in data set [6] was “Cytotoxicity upon MPMs at 6.3 uM” in each case. Moreover, the cytotoxicity at 3.1 µM in data set [2] is 0%. In the data set on Plasmodium falciparum, this compound returned a concentration for half-maximal inhibition (IC50) of 927 nM. Moreover, the cytotoxicity at 12.5 µM in data set [3] stood at 0%. This compound displayed a cytotoxicity at 6.3 µM in data set [5] of 0%.

Consider `O=C(CNCc1ccccc1)Nc1cc(CO)cc(Nc2ccnc3cc(Cl)ccc23)c1`, for which the NT entry in [1], in [4] and in [6] was “Cytotoxicity upon MPMs at 6.3 uM” in each case. Moreover, the cytotoxicity at 3.1 µM in data set [2] is 0%. For the same compound, half-maximal inhibition in the data set on Plasmodium falciparum (IC50) required 193 nM. In addition, the cytotoxicity at 12.5 µM in data set [3] amounted to 0%. Moreover, the cytotoxicity at 6.3 µM in data set [5] is 0%.

In the case of `Nc1cc(CO)cc(Nc2ccnc3cc(Cl)ccc23)c1`, the NT entry in data set [1], in data set [4], in data set [6] and in [9] was “Cytotoxicity upon MPMs at 2 uM” throughout. The cytotoxicity at 3.1 µM in data set [2] stood at 0%. For the same compound, in the data set with Plasmodium falciparum, inhibition was half-maximal at 279 nM (IC50). Besides, the cytotoxicity at 12.5 µM in data set [3] amounted to 0%. Also, the cytotoxicity at 1.6 µM in data set [8] was found to be 0%. Also, the cytotoxicity at 6.3 µM in data set [5] was 0%.

In turn, `O=C(CN1CCCCC1)Nc1cc(COC(=O)CCN2CCCCC2)cc(Nc2ccnc3cc(Cl)ccc23)c1` showed a cytotoxicity at 25 µM in data set [7] of 90%. Further, the NT entry in [1], in data set [6] and in [9] was “Cytotoxicity upon MPMs at 2 uM” in each case. In the data set with Plasmodium falciparum, this compound registered an IC50 of 78.3 nM. The compound also gave a cytotoxicity at 1.6 µM in data set [8] of 0%. The cytotoxicity at 6.3 µM in [5] was 0%.

Take `O=C(Nc1cc(CO)cc(Nc2ccnc3cc(Cl)ccc23)c1)c1ccccc1`: the NT entry in data set [1], in [4] and in data set [6] was “Cytotoxicity upon MPMs at 6.3 uM” throughout. The compound further showed a cytotoxicity at 3.1 µM in data set [2] of 0%. This compound also came in with an IC50 with Plasmodium falciparum above 1000 nM. Further, the cytotoxicity at 12.5 µM in data set [3] was 0%. In data set [5], this compound gave a cytotoxicity at 6.3 µM of 0%.

On to `Nc1ccn(CC(=O)Nc2cc(CO)cc(Nc3ccnc4cc(Cl)ccc34)c2)n1`, for which the NT entry in data set [1], in data set [4] and in data set [6] was “Cytotoxicity upon MPMs at 6.3 uM” throughout. This compound had a cytotoxicity at 3.1 µM in data set [2] of 0%. In the data set on Plasmodium falciparum, this compound had a half-maximal inhibitory concentration (IC50) of 806 nM. The cytotoxicity at 12.5 µM in data set [3] worked out at 0%. This compound gave a cytotoxicity at 6.3 µM in data set [5] of 0%.

`O=C(CN1CCCCC1)Nc1cc(COC(=O)CN2CCCCC2)cc(Nc2ccnc3cc(Cl)ccc23)c1` registered a cytotoxicity at 25 µM in data set [7] of 93%. Besides, in the data set on Plasmodium falciparum, the 50% inhibitory concentration (IC50) stood at 54 nM. Also, the cytotoxicity at 1.6 µM in [8] amounted to 0%. In data set [5], this compound yielded a cytotoxicity at 6.3 µM of 0%.

On to `CC1CCN(CCCCCC(=O)Nc2cc(CO)cc(Nc3ccnc4cc(Cl)ccc34)c2)CC1`, for which the NT result in data set [1], in data set [4] and in data set [6] was “Cytotoxicity upon MPMs at 6.3 uM” throughout. The cytotoxicity at 3.1 µM in data set [2] is 0%. For the same compound, in the data set on Plasmodium falciparum, inhibition was half-maximal at 304 nM (IC50). For the same compound, the cytotoxicity at 12.5 µM in [3] was found to be 0%. Besides, the cytotoxicity at 6.3 µM in data set [5] was found to be 0%.

For the compound `CCN(CC)CCCCC(=O)OCc1cc(NC(=O)CN2CCCCC2)cc(Nc2ccnc3cc(Cl)ccc23)c1`, the cytotoxicity at 25 µM in [7] worked out at 22%. Besides, the NT result in data set [1], in [6] and in [9] was “Cytotoxicity upon MPMs at 2 uM” in each case. This compound displayed an IC50 in the data set on Plasmodium falciparum of 141 nM. This compound gave a cytotoxicity at 1.6 µM in data set [8] of 0%. Further, the cytotoxicity at 6.3 µM in data set [5] is 13%.

With `CC(C)(C)NCC(=O)Nc1cc(CO)cc(Nc2ccnc3cc(Cl)ccc23)c1`, the NT result in data set [1], in data set [4] and in [6] was “Cytotoxicity upon MPMs at 6.3 uM” throughout. For the same compound, the cytotoxicity at 3.1 µM in [2] is 0%. This compound also showed a 50% inhibitory concentration (IC50) in the data set on Plasmodium falciparum of 50.9 nM. In data set [3], this compound gave a cytotoxicity at 12.5 µM of 0%. In data set [5], this compound registered a cytotoxicity at 6.3 µM of 0%.

On to `O=C(CN1CCSC1)Nc1cc(CO)cc(Nc2ccnc3cc(Cl)ccc23)c1`, for which the NT entry in [1], in [4] and in data set [6] was “Cytotoxicity upon MPMs at 6.3 uM” in each case. Moreover, the cytotoxicity at 3.1 µM in [2] was determined as 0%. For the same compound, in the data set with Plasmodium falciparum, the half-inhibitory concentration (IC50) was determined as 588 nM. This compound also gave a cytotoxicity at 12.5 µM in [3] of 0%. In data set [5], the cytotoxicity at 6.3 µM stood at 0%.

As to `CC1CCN(CCCCC(=O)Nc2cc(CO)cc(Nc3ccnc4cc(Cl)ccc34)c2)CC1`, the NT entry in data set [1], in [4] and in data set [6] was “Cytotoxicity upon MPMs at 6.3 uM” in each case. The cytotoxicity at 3.1 µM in data set [2] worked out at 0%. In the data set on Plasmodium falciparum, this compound showed an IC50 of 465 nM. Moreover, the cytotoxicity at 12.5 µM in data set [3] was found to be 0%. For the same compound, the cytotoxicity at 6.3 µM in data set [5] was found to be 0%.
